# High-throughput results from PubChem.
# Sampled rows, rich in hits. Any-hit rate of the full collection: about 1.2%.
# SR-BI DiI inh: mouse SR-BI HDL lipid transfer inhibition | inhibition, % at 12.5 µM | 320,000 tested, 0.96% active | ldlA[mSR-BI] CHO cells, DiI-HDL uptake fluorescence, 3 h | Q61009;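 active = mean replicate inhibition of at least 70% and a set share of replicates each scoring 70 or more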;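 note: 0% = median of neutral control wells and 100% = median of positive control wells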
# Target sequence (Q61009 whole entry, looked up): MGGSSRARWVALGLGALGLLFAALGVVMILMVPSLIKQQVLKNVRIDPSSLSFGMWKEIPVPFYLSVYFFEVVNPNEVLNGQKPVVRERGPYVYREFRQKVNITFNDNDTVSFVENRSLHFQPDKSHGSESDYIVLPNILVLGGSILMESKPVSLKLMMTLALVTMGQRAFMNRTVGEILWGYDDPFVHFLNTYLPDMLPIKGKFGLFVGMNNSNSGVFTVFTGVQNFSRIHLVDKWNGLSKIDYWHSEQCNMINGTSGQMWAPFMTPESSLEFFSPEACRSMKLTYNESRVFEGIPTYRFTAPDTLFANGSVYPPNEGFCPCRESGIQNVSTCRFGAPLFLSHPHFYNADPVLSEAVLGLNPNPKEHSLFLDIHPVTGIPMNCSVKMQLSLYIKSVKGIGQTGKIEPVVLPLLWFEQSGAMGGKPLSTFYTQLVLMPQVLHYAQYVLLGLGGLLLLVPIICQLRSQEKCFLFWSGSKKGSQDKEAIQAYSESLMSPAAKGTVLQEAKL
# Efflux pump inh: blocks antifungal efflux pumps in multiplex yeast assay; inhibition, % at 10 µM; S. cerevisiae Candida pump triplex, Nile Red efflux; AID 485275; 330,000 tested, 0.44% active;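 active = plate passing quality check with inhibition over a set limit, or well fluorescence over plate mean plus 4 SD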;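 note: Nile Red retained in pooled yeast measured as flow cytometry median fluorescence; 0% = buffer negative control and 100% = Enniatin B positive control; higher means more Nile Red kept so more efflux inhibition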
# SR-BI DiI-HDL act: activators of SR-BI mediated HDL lipid uptake | CHO ldlA[mSR-BI] cells, DiI-HDL uptake fluorescence, 3 h; 100 = double the neutral-control signal | activation, % at 12.5 µM | 320,000 tested, 0.096% active | AID 504775;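 active = mean replicate activation of at least 60% and every replicate at or above 60%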;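 note: 0% = median plate neutral-control signal and 100% = twice that signal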
#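 Test system: SR-BI-overexpressing, LDLR-lacking CHO cells; Medium: Ham's F12 with 0.5% BSA, HEPES 25 mM, pH 7.4; Schedule: 3 h, 37 °C; Technique: bottom-read fluorescence, 550/595 nm.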
# CaV13 ICDI inh: Primary screen for inhibitors of IQ motif and Ca2+-dependent inactivation inhibitor domain binding in CACNA1D, Förster resonance energy transfer in living cells, … | 340,000 tested, 0.098% active | HEK cells, CFP/YFP FRET ICDI-IQ, plate reader, 10 min; percent FRET-ratio fall versus neutral wells | inhibition, % at 12.3 µM | AID 743397;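 active = mean replicate inhibition of at least 30% and at least 1% of replicates passing that level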;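 note: 0% = median of the neutral control wells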
# FN deposit inh: fibronectin deposition inhibition | AH1F fibroblasts, Alexa488-fibronectin deposition fluorescence, overnight | inhibition, % at 12.6 µM | 350,000 tested, 0.086% active | AID 743247;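 active = mean inhibition across replicates of 30% or more, regardless of how many single replicates reach that level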;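 note: positive control wells lacked labelled fibronectin entirely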
#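 Assay system: AH1F fibroblast monolayer, labelled fibronectin deposition. Amount: 10000 cells per well. Also added: labelled fibronectin 24 nM. Compound: single-point pinned compound. Incubation: cell attachment 1 h, compound and FN exposure overnight. Detection: fluorescence after three HBSS washes, excitation 485 nm, emission 525 nm. Read-out: inhibition of fibronectin deposition signal.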
# Numbers without * were called inactive; nt = no result given; + = active, no number.
SMILES,SR-BI DiI inh,Efflux pump inh,SR-BI DiI-HDL act,CaV13 ICDI inh,FN deposit inh
Cc1ccc(CNC(=O)c2ccc(N3CCC4(CC3)CC(c3cccc(Br)c3)=NO4)c(N)c2)cc1,85*,0,-85,-10,-10
O=C(NC1CCC(O)CC1)c1cc(-c2ccc(Cl)cc2)nc2ccccc12 (configuration not stated),77*,0,-77,-3,2
Cc1cc(C)c(C(=O)COC(=O)c2cc([N+](=O)[O-])ccc2N2CCOCC2)cc1C,79*,0,-79,-7,2
Cc1ccc(S(=O)(=O)Nc2ccc3c(c2)C(=O)N([C@@H](C)CO)C[C@H](C)[C@@H](CN(C)C(=O)Nc2ccc(F)cc2)OCCCC[C@@H](C)O3)cc1,nt,nt,nt,nt,-9
COc1ccccc1CNC(=O)C1CCN(C(=O)N(C)C)CC1,-8,1,8,-4,-7
C=CCOC(=O)C(C#N)c1nc2ccccc2nc1N1CCN(c2ccccc2OC)CC1 (configuration not stated),82*,0,-82,-4,nt
O=c1oc2cc(O)ccc2cc1S(=O)(=O)c1ccccc1,-16,0,16,31*,4
COc1ccccc1NC(=O)Nc1nc(CC(=O)N2CCN(c3ccccc3F)CC2)cs1,80*,0,-80,-6,7
C[C@H](CO)N1C[C@H](C)[C@@H](CN(C)Cc2cccnc2)Oc2ncc(C#CC3(O)CCCC3)cc2C1=O,nt,nt,nt,nt,-4
CC(=O)N[C@H]1C=C[C@H](CC(=O)NCC2CCCCC2)O[C@@H]1CO,nt,nt,nt,nt,-11
Cc1cccn2c(=O)c(/C=C(\C#N)C(N)=O)c(Oc3ccccc3)nc12,-12,0,12,38*,-13
Cc1ccc(NC(=O)c2cc(C(=O)c3cc(Cl)ccc3O)cn(-c3ccc(C)cc3)c2=O)cc1,83*,0,-83,-6,4
C[C@H](CO)N1C[C@H](C)[C@H](CN(C)C(=O)Nc2cccc3ccccc23)Oc2ncc(-c3cc4ccccc4o3)cc2C1=O,nt,nt,nt,nt,8
CCC(=O)N[C@H]1C=C[C@H](CC(=O)NCC2CC2)O[C@H]1CO,nt,nt,nt,nt,-13
C[C@H]1CCCCO[C@H](CN(C)C(=O)Nc2ccc(F)cc2)[C@@H](C)CN([C@@H](C)CO)C(=O)c2cc(NC(=O)Nc3ccc(F)cc3)ccc2O1,nt,nt,nt,nt,1
COc1cccc(CN2CCN(C(=O)c3ccc(-c4ccccc4)cc3)CC2)c1OC,9,0,-9,1,32*
CCCCN(C(=O)CCC(=O)Nc1cc(C)on1)C(C(=O)NC(C)(C)C)c1cccc(OC)c1OC (configuration not stated),2,0,-2,-2,nt
CCCc1nn2c(=O)cc(CSCC(=O)Nc3ccccc3)nc2s1,-18,0,18,-15,-3
O=C(C[C@H]1CC[C@H]2[C@@H](COC[C@@H](O)CN2S(=O)(=O)c2ccc(Oc3ccccc3)cc2)O1)NC1CCC1,nt,nt,nt,nt,5
Cc1ccc(-n2c(C)cc(/C=C3\SC(=O)NC3=O)c2C)cc1,17,0,-17,-13,5
COc1ccc(NC(=O)c2sc3nc(-c4cccnc4)ccc3c2N)cc1OC,74*,0,-74,-10,1
Cc1ccc(-c2ccc(C3[C@@H]4CN(Cc5cccc(F)c5)C[C@H]3N4)cc2)cc1 (some centres not stated),nt,nt,nt,nt,10
Cc1cc(OCC(=O)OCC(=O)NCCN2C(=O)CSC2=O)ccc1Cl,-3,0,3,-5,1
COC(=O)c1cn(CC(=O)NCc2ccco2)c2ccccc12,-11,0,11,-4,31*
CNC(=O)C[C@@H]1CC[C@H]2[C@H](COc3ccc(NC(=O)c4ccc(F)c(F)c4)cc3C(=O)N2C)O1,nt,nt,nt,nt,-10
CCN(CC)c1ccc(C=Nc2cccc(S(=O)(=O)N3CCOCC3)c2)c(O)c1,-11,0,11,-3,-6
Cc1ccc(C(=O)N/N=C\C=C\c2ccc(Br)cc2)cn1,13,0,-13,-6,-1
O=C(N/N=C/c1ccccc1)c1ccc(CN2C(=O)c3cccc4cccc2c34)cc1,7,0,-7,-10,7
CCOC(=O)c1sc(NC(=O)c2ccc(Cl)s2)cc1C,21,0,-21,-5,-11
